High-throughput results as filed in PubChem.
TAAR1 antagonist: human TAAR1 antagonists, primary screen, Fluo-8 calcium fluorescence, CHO RD-HGA16 cells; AID 624466, 2012; inhibition, % at 3 µM; Trace amine-associated receptor 1 (Homo sapiens), Q96RJ0; 360,000 tested, 1.5% active; antagonist;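 active = inhibition above a per-plate cutoff, the mean inhibition of test compounds on that plate plus 3 SD, cut at about 49% in these data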
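test system = CHO RD-HGA16 cells bearing hTAAR1 | replication = singlicate | controls = DMSO-only wells and EC80 β-PEA-stimulated wells | reagent = EC80 β-phenethylamine stimulus | read-out basis = percent inhibition of PEA-evoked calcium signal, max/basal emission ratio | schedule = seeding 17-24 h prior, 75-min 37 °C, 30-min RT dye loading | signal = kinetic Fluo-8 calcium fluorescence measurement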
OX1R antag-1: OX1R (HCRTR1) antagonists, primary screen, fluorescence, CHO/OX1R cells, Fluo-8 calcium, orexin A; Fluo-8 calcium fluorescence; inhibition, % at 5 µM; 330,000 tested, 0.43% active;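 active = inhibition above its plate's threshold, mean inhibition of all tested compounds on the plate plus 3 SD, cut at about 37% in these data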
Target sequence (O43613 whole entry, looked up): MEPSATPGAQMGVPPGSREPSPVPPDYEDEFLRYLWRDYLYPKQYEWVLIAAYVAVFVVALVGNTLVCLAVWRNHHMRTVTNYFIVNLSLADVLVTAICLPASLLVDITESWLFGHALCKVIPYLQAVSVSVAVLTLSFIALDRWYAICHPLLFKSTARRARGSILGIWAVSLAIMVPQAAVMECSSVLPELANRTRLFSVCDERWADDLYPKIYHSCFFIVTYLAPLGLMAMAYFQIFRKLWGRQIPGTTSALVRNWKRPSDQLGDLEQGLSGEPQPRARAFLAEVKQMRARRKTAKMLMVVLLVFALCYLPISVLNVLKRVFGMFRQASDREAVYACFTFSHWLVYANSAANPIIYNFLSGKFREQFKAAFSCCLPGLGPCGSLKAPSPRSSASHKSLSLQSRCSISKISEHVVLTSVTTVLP
CHO parental Ca: ATP-evoked calcium signal inhibitors, parental CHO, primary screen, counter-screen for OX1R antagonist project, cell-based, fluorescence, Fluo-8 calcium dye. inhibition, % at 5.6 µM. AID 463079, 2010. parental CHO-K1, ATP-induced calcium, Fluo-8 fluorescence. 330,000 tested, 0.63% active;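 active = inhibition above that plate's mean sample inhibition plus 3 SD, cut at about 26% in these data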
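Assay system: untransfected parental CHO cell line. Also added: ATP agonist challenge. Dosing: one dose, 5.6 µM nominal. Measured by: Fluo-8 fluorescence. Read-out: % inhibition. Benchmarks: ATP wells versus no-ATP DMSO wells. Repeats: no replicates.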
OX1R antag-2: antagonists of human orexin 1 receptor (OX1R); OX1R-expressing cells, FRET antagonist read-out; inhibition, % at 6.6 µM; 330,000 tested, 1.8% active; AID 485270, 2010; in the data active = inhibition mostly above about 38%, no sharp cut-off; inactive = mostly below about 40%
GPR7 antag: GPR7 receptor antagonists, primary screen, cell-based, fluorescence, single concentration; Neuropeptides B/W receptor type 1 (Homo sapiens), P48145; inhibition, % at 4.4 µM; 290,000 tested, 1.1% active; GPR7-expressing cells, fluorescence antagonist assay; in the data active = inhibition above about 16%, passing the limit was not always enough;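 also: cells stimulated with the agonist NPW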
Target sequence (P48145 whole entry, looked up): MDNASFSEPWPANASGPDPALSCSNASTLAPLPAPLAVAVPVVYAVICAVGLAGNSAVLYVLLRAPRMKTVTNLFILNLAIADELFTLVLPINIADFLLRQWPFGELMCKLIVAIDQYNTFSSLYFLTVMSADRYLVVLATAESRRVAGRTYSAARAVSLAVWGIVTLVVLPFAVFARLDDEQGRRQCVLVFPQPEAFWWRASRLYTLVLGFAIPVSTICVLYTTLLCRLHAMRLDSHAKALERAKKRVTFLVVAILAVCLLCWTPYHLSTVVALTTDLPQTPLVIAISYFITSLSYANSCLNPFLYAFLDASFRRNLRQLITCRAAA
TAAR1 agonist: human TAAR1 agonists, primary screen, Fluo-8 calcium fluorescence, CHO RD-HGA16 cells; Trace amine-associated receptor 1 (Homo sapiens), Q96RJ0; vehicle wells 0%, saturating PEA agonist 100%; activation, % at 3 µM; 360,000 tested, 0.99% active; AID 624467, 2012;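 active = activation above the mean activation of all test compounds in the run plus 3 SD, cut at about 38% in these data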
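System: CHO RD-HGA16 cells carrying human TAAR1 plus Gα16; Incubation: 17-24 h seeding, 75 min 37 °C dye, 30 min RT; Measured by: Fluo-8 fluorescence, 5 s baseline then 140 s kinetic read; Control set: DMSO and PEA EC100; Replication: single well for each compound.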
nonsel antag count: nonselective antagonists in TAAR1 counter-screen cells, counter-screen for hTAAR1 antagonist project, cell-based, fluorescence, calcium | shares compounds with TAAR1 antagonist | counterscreen cell line, antagonist mode | inhibition, % at 3 µM | 2,400 tested, 77% active | AID 651780, 2012; in the data active = inhibition above about 22%;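 also: CHO-Ga16 host cells stimulated with ATP at an EC80 level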
TAAR1 ant conf: human TAAR1 antagonists, retest of hits, confirmation, cell-based, fluorescence; shares compounds with TAAR1 antagonist; TAAR1-expressing cells, fluorescence antagonist read-out; inhibition, % at 3 µM; 2,400 tested, 40% active; in the data active = inhibition above about 49%;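 also: CHO-Ga16 host cells challenged with agonist PEA near its EC80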
Ga16 ag counter: calcium activation in Ga16-expressing cells, counter-screen for TAAR1 antagonist project, cell-based, fluorescence. shares compounds with TAAR1 antagonist. agonist counterscreen. activation, % at 3 µM. 2,400 tested, 18% active. AID 651953, 2012; in the data active = activation above about 12%
TAAR1 ag count: TAAR1 activation by candidate antagonists – cell-based, fluorescence, counter-screen for TAAR1 antagonist project. shares compounds with TAAR1 antagonist. hTAAR1 cell line, agonist mode. activation, % at 3 µM. 2,400 tested, 2% active; in the data active = activation above about 37%;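 also: CHO cells stably expressing TAAR1 with calcium dye readout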
Of the large screens only hits and unclear results are named; the others gave an inactive call (follow-up assays come after a bar, where shown). Compounds with a hit are over-represented: about 4.5% of the library has one in this group of screens.

COc1cccc(/C=N/NC(=O)c2cc3c(OC)cccc3[nH]2)c1O	none
CC(C)(C)OC(=O)NCCCCCNC(=O)c1[nH]cnc1C(=O)Nc1ccc(Cl)cc1	TAAR1 antagonist 55 (no result: GPR7 antag) | nonsel antag count 27 | TAAR1 ant conf inactive | Ga16 ag counter inactive | TAAR1 ag count inactive
CCCS(=O)(=O)c1nc(S(=O)(=O)c2ccc(C)cc2)c(N2CCN(CCO)CC2)s1	none
O=C(NCCN1CCOCC1)c1ccc(/C=C2\Sc3ccccc3N(Cc3ccccc3F)C2=O)cc1	TAAR1 antagonist 69 | nonsel antag count 34 | TAAR1 ant conf 50 | Ga16 ag counter 13 | TAAR1 ag count inactive
Cc1nc2ccccc2c(=O)n1/N=C/c1ccc(C(C)C)cc1	TAAR1 antagonist 61 | nonsel antag count 31 | TAAR1 ant conf inactive | Ga16 ag counter inactive | TAAR1 ag count inactive
CCOC(=O)Cc1csc2nc(-c3ccccc3)nn12	none
O=C(CN1CCOCC1)NN=Cc1ccc([N+](=O)[O-])o1	none (no result: OX1R antag-1, CHO parental Ca, OX1R antag-2, GPR7 antag)
O=C(Nc1ccc(F)cc1)C1C2CCC3C(CCC21)C3(Cl)Cl (stereo not drawn)	none
O=C(Nc1ccc(Cl)cc1)C1C2C=CC3(O2)C1C(=O)N(CCCN1CCCCC1)C3C(=O)NC1CCCCC1 (stereo not drawn)	none
CCc1ccc(-c2cc(C)no2)cc1S(=O)(=O)N1CCOc2ccc(C)cc21	none
CCOC(=O)CCCSc1nnc(CCCCCN2C(=O)c3cccc4cccc(c34)C2=O)o1	TAAR1 antagonist 58 | nonsel antag count 37 | TAAR1 ant conf inactive | Ga16 ag counter inactive | TAAR1 ag count inactive
COc1ccc(CCNC(=O)C(=O)NCC2CCCN2S(=O)(=O)c2ccc(OC)cc2)cc1 (stereo not drawn)	TAAR1 antagonist 74 (no result: GPR7 antag) | nonsel antag count 29 | TAAR1 ant conf 57 | Ga16 ag counter 14 | TAAR1 ag count inactive
C[C@H](CO)N1C[C@H](C)[C@@H](CN(C)S(=O)(=O)c2ccc(F)cc2)Oc2cc(Br)ccc2S1(=O)=O	none (no result: OX1R antag-1, CHO parental Ca, OX1R antag-2, GPR7 antag)
COc1cccc(CNC(=O)CCS(=O)(=O)c2ccccc2Cl)c1	none (no result: GPR7 antag)
N#Cc1cc(C#N)c(N2CCN(c3cccc(Cl)n3)CC2)nc1N	TAAR1 antagonist 58 | nonsel antag count 34 | TAAR1 ant conf 49 | Ga16 ag counter 19 | TAAR1 ag count inactive
COc1cccc(OC)c1C(=O)N1CCNCC1	none
COc1ccccc1C(CNC(=O)CCNS(=O)(=O)c1ccc(Br)cc1)N1CCCC1 (stereo not drawn)	none (no result: OX1R antag-1, CHO parental Ca, OX1R antag-2, GPR7 antag)
COCCNc1nc(Oc2ccc(NC(C)=O)cc2)c2sc(-c3ccccc3)cc2n1	TAAR1 antagonist 55 (no result: OX1R antag-1, CHO parental Ca, OX1R antag-2, GPR7 antag) | nonsel antag count 52 | TAAR1 ant conf 50 | Ga16 ag counter inactive | TAAR1 ag count inactive
O=C(N/N=C/c1cccc(OC(=O)c2cccc(Br)c2)c1)c1ccncc1	TAAR1 antagonist 58 | nonsel antag count 26 | TAAR1 ant conf inactive | Ga16 ag counter 15 | TAAR1 ag count inactive
O=C(NCc1ccc2c(c1)OCO2)C1CCC(CNS(=O)(=O)c2ccc(Cl)cc2)CC1 (stereo not drawn)	TAAR1 antagonist 49 | nonsel antag count inactive | TAAR1 ant conf inactive | Ga16 ag counter inactive | TAAR1 ag count inactive
CC1=CC(C)(C)N(C(=O)c2ccccc2)c2ccccc21	none
O=C1N[C@@H](c2ccccc2)COC(=O)[C@@H](Cc2ccc(F)cc2)CC/C=C/C[C@H]1CC(=O)N(CCO)Cc1ccccc1	TAAR1 antagonist 71 (no result: GPR7 antag) | nonsel antag count 31 | TAAR1 ant conf 56 | Ga16 ag counter 14 | TAAR1 ag count inactive
CC(=O)c1ccc(NC(=O)c2ccc(NC(=O)CCS(=O)(=O)c3cccs3)cc2)cc1	TAAR1 antagonist 86.5 | nonsel antag count 39.8 | TAAR1 ant conf 64.2 | Ga16 ag counter 14.7 | TAAR1 ag count inactive
Cc1cc(-c2ccc(S(=O)(=O)N(C)Cc3ccccc3)cc2)on1	TAAR1 antagonist 65, CHO parental Ca 38 | nonsel antag count 26 | TAAR1 ant conf 51 | Ga16 ag counter inactive | TAAR1 ag count inactive
Cc1c(NC(=O)c2cc(-c3ccc(F)cc3)nc3ccccc23)c(=O)n(-c2ccccc2)n1C	TAAR1 antagonist 61 (no result: GPR7 antag) | nonsel antag count 25 | TAAR1 ant conf inactive | Ga16 ag counter inactive | TAAR1 ag count inactive
CCN(CC(=O)Nc1ccc(NC(C)=O)cc1)C(=O)c1ccccc1Sc1ccccc1C#N	TAAR1 antagonist 51 (no result: GPR7 antag) | nonsel antag count 27 | TAAR1 ant conf inactive | Ga16 ag counter inactive | TAAR1 ag count inactive
NS(=O)(=O)c1cccc(NC(=O)c2cc(=O)c3ccccc3o2)c1	none
CCOC(=O)C1=C(COC(=O)/C=C/c2cccc([N+](=O)[O-])c2)NC(=O)NC1C (stereo not drawn)	TAAR1 antagonist 58 (no result: GPR7 antag) | nonsel antag count inactive | TAAR1 ant conf 56 | Ga16 ag counter 15 | TAAR1 ag count inactive
CCOC(=O)C1=C(C(=O)OCC)C2N(Cc3ccc(Br)cc3)c3ccccc3[C@@]23C[C@@H](C(=O)OC)N(S(=O)(=O)c2ccc(F)cc2)C3=N1 (stereo partly drawn)	none (no result: OX1R antag-1, CHO parental Ca, OX1R antag-2, GPR7 antag)
CN1CCN(/N=C/c2ccc(N(C)c3ccccc3)cc2)CC1	none
Cc1ccc(NC(=O)Cn2nc(C(=O)O)c3ccccc3c2=O)cc1S(=O)(=O)N1CCCCCC1	TAAR1 antagonist 102 (no result: OX1R antag-1, CHO parental Ca, OX1R antag-2, GPR7 antag) | nonsel antag count 36 | TAAR1 ant conf inactive | Ga16 ag counter inactive | TAAR1 ag count inactive
COc1ccc(NC(=O)CN(C)C(=O)c2cc(CN3C(=O)c4ccccc4C3=O)ccc2OC)cc1	none (no result: GPR7 antag)
O=C(NCCN1CCOCC1)c1ccccc1N1C(=O)[C@@H]2Cc3c([nH]c4ccccc34)C(c3ccc(F)cc3)N2C1=O (stereo partly drawn)	TAAR1 antagonist 49.9 | nonsel antag count inactive | TAAR1 ant conf inactive | Ga16 ag counter inactive | TAAR1 ag count inactive
